By Ki is commonly meant the dissociation constant of the complex between target and ligand, obtained from inhibition or displacement. A lower Ki goes with a stronger hold on the target. For orientation: EC50 means the midpoint of the concentration-response curve. Broadly, the inhibition is the relative decrease from the control value, in per cent.

Series [1] has as its target Plasmepsin II (Plasmodium falciparum, UniProt P46925). Nature of the series: Inhibition of Plasmodium falciparum plasmepsin-2. In short, it runs like this:
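Plm II (400 nM) hydrolysis of chromogenic substrate H-Ala-Leu-Glu-Arg-Thr-Phe-Phe(p-NO2)-Ser-Phe-Pro-Thr-OH (163 μM) in 10 mM sodium formate pH 4.0, 2% DMSO, 25 °C, with increasing inhibitor. Rates fitted to tight-binding competitive inhibition equations for Ki.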

In series [2] the test system is Plasmodium falciparum. Nature of the series: Antimalarial activity against chloroquine-sensitive Plasmodium falciparum NF54 in type O+ human erythrocytes after 48 hrs as reduced [3H]hypoxanthine uptake. It is filed as functional, organism-based. A digest of the protocol:
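NF54 parasites grown in 2.4% O+ human erythrocyte suspension in RPMI 1640 with 25 mM HEPES, 27 mM NaHCO3, 10% heat-inactivated O+ human serum, under 3% O2/4% CO2/93% N2. Compounds serially diluted in 0.2% DMSO medium, incubated with culture 48 h, then 0.6 μCi [3H]hypoxanthine added for 20 h. Harvested on glass filters, scintillation counted. IC50 from dose-response curves.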

Series [3] is described as follows: Cytotoxicity against rat L6 cells after 72 hrs by Alamar blue resazurin assay. Type of series: cell-based. Conditions: read-out: TD50. (Resazurin is reduced to fluorescent resorufin, in cell work by metabolically active cells.)
In series [4] the target is Protease (Human immunodeficiency virus 1) (UniProt Q9YQ12). Nature of the series: Inhibition of recombinant HIV1 protease at 50 nM. In short, it runs like this: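 Recombinant HIV-1 PR (2 μg/mL stock) was mixed with inhibitor (500 nM solution in DMSO) in MES–NaOH pH 5.5 buffer containing DTT, EDTA and 1 M NaCl. The reaction was started with substrate H-Lys-Ala-Arg-Val-Tyr-Phe(p-NO₂)-Glu-Ala-Nle-NH₂ (1.0 mM solution) and run 15 min at 37 °C, then stopped with 1M HCl. The cleaved N-terminal fragment was quantified by reversed-phase C18 HPLC.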

Bounds are passed on as bounds.

Protease (Human immunodeficiency virus 1), sequence (Q9YQ12 as listed by the source): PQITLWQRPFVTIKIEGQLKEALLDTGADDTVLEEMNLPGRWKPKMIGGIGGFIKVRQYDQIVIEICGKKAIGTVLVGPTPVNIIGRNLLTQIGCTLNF
Plasmepsin II, sequence (P46925 whole entry): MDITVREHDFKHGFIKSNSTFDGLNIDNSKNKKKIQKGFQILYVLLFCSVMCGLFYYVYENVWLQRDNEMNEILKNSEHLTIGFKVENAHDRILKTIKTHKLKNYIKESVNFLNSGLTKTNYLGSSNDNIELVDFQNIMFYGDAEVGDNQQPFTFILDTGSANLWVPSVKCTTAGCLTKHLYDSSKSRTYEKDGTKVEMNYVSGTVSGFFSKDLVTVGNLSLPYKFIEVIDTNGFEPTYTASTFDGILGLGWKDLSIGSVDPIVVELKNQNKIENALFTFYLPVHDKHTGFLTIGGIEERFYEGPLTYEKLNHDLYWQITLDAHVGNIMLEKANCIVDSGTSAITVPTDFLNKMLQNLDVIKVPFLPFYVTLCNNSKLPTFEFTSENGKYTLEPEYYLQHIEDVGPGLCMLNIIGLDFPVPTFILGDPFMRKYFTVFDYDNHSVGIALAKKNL

`CCCCNc1cc(C)c(OCC(=O)N[C@@H](Cc2ccccc2)[C@H](O)C(=O)N2CSC(C)(C)[C@H]2C(=O)N[C@H]2c3ccccc3C[C@H]2O)c(C)c1` yielded an inhibitory constant (Ki) in series [1] of 30 nM. In series [2], this compound returned an EC50 of 540 nM. The CC50 at 72 h in series [3] came to 22000 nM. Also, the inhibition in series [4] is 85%.
In turn, `Cc1cccc(OCC(=O)N[C@@H](Cc2ccccc2)[C@H](O)C(=O)N2CSC(C)(C)[C@H]2C(=O)N[C@H]2c3ccccc3C[C@H]2O)c1` came in with a Ki in series [1] of 42 nM. Besides, the EC50 in series [2] was above 8000 nM. Moreover, in series [4], the inhibition is 13%.
`Cc1cc(NCc2ccccn2)cc(C)c1OCC(=O)N[C@@H](Cc1ccccc1)[C@H](O)C(=O)N1CSC(C)(C)[C@H]1C(=O)N[C@H]1c2ccccc2C[C@H]1O` had a Ki in series [1] of 10 nM. Moreover, in series [2], the EC50 came to 300 nM. Besides, the CC50 at 72 h in series [3] is above 120000 nM. In series [4], the inhibition was determined as 91%.
Regarding `CC1(C)SCN(C(=O)[C@@H](O)[C@H](Cc2ccccc2)NC(=O)COc2ccc([N+](=O)[O-])cc2)[C@@H]1C(=O)N[C@H]1c2ccccc2C[C@H]1O`, in series [1], the affinity corresponds to a Ki of 25 nM. The same compound returned an EC50 in series [2] of 4200 nM. Besides, in series [3], the CC50 at 72 h amounted to 63000 nM. Further, in series [4], the inhibition came to 53%.
The compound `CC1(C)SCN(C(=O)[C@@H](O)[C@H](Cc2ccccc2)NC(=O)COc2ccc(O)cc2)[C@@H]1C(=O)N[C@H]1c2ccccc2C[C@H]1O` displayed a Ki in series [1] of 10 nM. This compound returned an EC50 in series [2] above 8000 nM. In series [4], the inhibition was 31%.
In the case of `CNc1cc(C)c(OCC(=O)N[C@@H](Cc2ccccc2)[C@H](O)C(=O)N2CSC(C)(C)[C@H]2C(=O)N[C@H]2c3ccccc3C[C@H]2O)c(C)c1`, in series [1], the Ki is 25 nM. In series [2], this compound returned an EC50 of 450 nM. The CC50 at 72 h in series [3] was above 120000 nM. Also, the inhibition in series [4] was 91%.
Regarding `CC1(C)SCN(C(=O)[C@@H](O)[C@H](Cc2ccccc2)NC(=O)COc2ccccc2CO)[C@@H]1C(=O)N[C@H]1c2ccccc2C[C@H]1O`, in series [1], the affinity corresponds to a Ki of 132 nM. In series [4], the inhibition came to 61%.
As to `CC1(C)SCN(C(=O)[C@@H](O)[C@H](Cc2ccccc2)NC(=O)COc2cccc(CO)c2)[C@@H]1C(=O)N[C@H]1c2ccccc2C[C@H]1O`, the Ki in series [1] came out at 9 nM. The EC50 in series [2] is above 8000 nM. Also, in series [4], the inhibition worked out at 24%.
In the case of `CC1(C)SCN(C(=O)[C@@H](O)[C@H](Cc2ccccc2)NC(=O)COc2c(F)cccc2F)[C@@H]1C(=O)N[C@H]1c2ccccc2C[C@H]1O`, in series [1], the affinity corresponds to a Ki of 14 nM. The compound further gave an EC50 in series [2] of 3300 nM. In addition, the CC50 at 72 h in series [3] is 55000 nM. Further, the inhibition in series [4] was determined as 58%.
Compound `CC1(C)SCN(C(=O)[C@@H](O)[C@H](Cc2ccccc2)NC(=O)COc2cccc(N)c2)[C@@H]1C(=O)N[C@H]1c2ccccc2C[C@H]1O` came in with an inhibition constant (Ki) in series [1] of 29 nM. Further, the EC50 in series [2] was above 8000 nM. For the same compound, the inhibition in series [4] came to 29%.
For the compound `CC(C)c1cccc(C(C)C)c1OCC(=O)N[C@@H](Cc1ccccc1)[C@H](O)C(=O)N1CSC(C)(C)[C@H]1C(=O)N[C@H]1c2ccccc2C[C@H]1O`, in series [1], the Ki came to 23 nM. In addition, the response in series [2] was half-maximal at 2900 nM (EC50). For the same compound, in series [3], the CC50 at 72 h came out at 6300 nM. Further, the inhibition in series [4] turned out to be 0%.
For `COc1cccc(OC)c1OCC(=O)N[C@@H](Cc1ccccc1)[C@H](O)C(=O)N1CSC(C)(C)[C@H]1C(=O)N[C@H]1c2ccccc2C[C@H]1O`, the Ki in series [1] was found to be 782 nM. Besides, the inhibition in series [4] worked out at 54%.
`COc1cccc(OCC(=O)N[C@@H](Cc2ccccc2)[C@H](O)C(=O)N2CSC(C)(C)[C@H]2C(=O)N[C@H]2c3ccccc3C[C@H]2O)c1` came in with a Ki in series [1] of 4 nM. The same compound yielded an EC50 in series [2] above 8000 nM. Moreover, the inhibition in series [4] worked out at 10%.
`Cc1cc(NCc2ccncc2)cc(C)c1OCC(=O)N[C@@H](Cc1ccccc1)[C@H](O)C(=O)N1CSC(C)(C)[C@H]1C(=O)N[C@H]1c2ccccc2C[C@H]1O` displayed a Ki in series [1] of 6 nM. Moreover, a half-maximal effect in series [2] (EC50) was put at 490 nM. The CC50 at 72 h in series [3] is above 120000 nM. For the same compound, the inhibition in series [4] was found to be 91%.
Compound `Cc1cc(N(C)C)cc(C)c1OCC(=O)N[C@@H](Cc1ccccc1)[C@H](O)C(=O)N1CSC(C)(C)[C@H]1C(=O)N[C@H]1c2ccccc2C[C@H]1O` registered a Ki in series [1] of 21 nM. In series [2], this compound had a half-maximal effective concentration (EC50) of 1200 nM. Further, the CC50 at 72 h in series [3] was found to be 45000 nM. Also, the inhibition in series [4] came out at 86%.
`CC1(C)SCN(C(=O)[C@@H](O)[C@H](Cc2ccccc2)NC(=O)COc2c(Cl)cccc2Cl)[C@@H]1C(=O)N[C@H]1c2ccccc2C[C@H]1O` displayed a Ki in series [1] of 39 nM. A half-maximal response in series [2] (EC50) required 5200 nM. In series [4], the inhibition came to 95%.
In series [1], `CC1(C)SCN(C(=O)[C@@H](O)[C@H](Cc2ccccc2)NC(=O)COc2ccc(CO)cc2)[C@@H]1C(=O)N[C@H]1c2ccccc2C[C@H]1O` came in with a Ki of 10 nM. Besides, the midpoint of the response in series [2], the EC50, lay at 1100 nM. Moreover, the CC50 at 72 h in series [3] is above 120000 nM. Also, the inhibition in series [4] turned out to be 37%.
Compound `CC1(C)SCN(C(=O)[C@@H](O)[C@H](Cc2ccccc2)NC(=O)COc2cccc(O)c2)[C@@H]1C(=O)N[C@H]1c2ccccc2C[C@H]1O` showed a Ki in series [1] of 10 nM. This compound gave an EC50 in series [2] above 8000 nM. In addition, the inhibition in series [4] is 13%.
Consider `Cc1ccccc1OCC(=O)N[C@@H](Cc1ccccc1)[C@H](O)C(=O)N1CSC(C)(C)[C@H]1C(=O)N[C@H]1c2ccccc2C[C@H]1O`, for which, in series [1], the Ki worked out at 145 nM. Also, in series [4], the inhibition came to 72%.
On the same counts, the results for `Cc1cc(N)cc(C)c1OCC(=O)N[C@@H](Cc1ccccc1)[C@H](O)C(=O)N1CSC(C)(C)[C@H]1C(=O)N[C@H]1c2ccccc2C[C@H]1O` are 23 nM and 96%.
In series [1], `COc1ccccc1OCC(=O)N[C@@H](Cc1ccccc1)[C@H](O)C(=O)N1CSC(C)(C)[C@H]1C(=O)N[C@H]1c2ccccc2C[C@H]1O` showed a Ki of 153 nM. Further, in series [4], the inhibition amounted to 27%.
On to `Cc1cccc(C)c1OCC(=O)N[C@@H](Cc1ccccc1)[C@H](O)C(=O)N1CSC(C)(C)[C@H]1C(=O)N[C@H]1c2ccccc2C[C@H]1O`, for which the inhibition in series [4] was 98%.
In turn, `CC1(C)SCN(C(=O)[C@@H](O)[C@H](Cc2ccccc2)NC(=O)COc2ccccc2[N+](=O)[O-])[C@@H]1C(=O)N[C@H]1c2ccccc2C[C@H]1O` registered a Ki in series [1] of 55 nM. For the same compound, the inhibition in series [4] was 9%.
In series [1], `CC1(C)SCN(C(=O)[C@@H](O)[C@H](Cc2ccccc2)NC(=O)COc2cccc([N+](=O)[O-])c2)[C@@H]1C(=O)N[C@H]1c2ccccc2C[C@H]1O` came in with a Ki of 38 nM. In series [2], this compound came in with an EC50 of 2800 nM. Also, the CC50 at 72 h in series [3] was determined as 58000 nM. The inhibition in series [4] is 12%.
On the same counts, the results for `Cc1cc(F)cc(C)c1OCC(=O)N[C@@H](Cc1ccccc1)[C@H](O)C(=O)N1CSC(C)(C)[C@H]1C(=O)N[C@H]1c2ccccc2C[C@H]1O` are 19 nM, 1400 nM, 29000 nM and 87%.
On the same counts, the results for `CCNc1cc(C)c(OCC(=O)N[C@@H](Cc2ccccc2)[C@H](O)C(=O)N2CSC(C)(C)[C@H]2C(=O)N[C@H]2c3ccccc3C[C@H]2O)c(C)c1` are 7 nM, 720 nM, 64000 nM and 84%.
`CC1(C)SCN(C(=O)[C@@H](O)[C@H](Cc2ccccc2)NC(=O)COc2ccccc2N)[C@@H]1C(=O)N[C@H]1c2ccccc2C[C@H]1O` showed a Ki in series [1] of 126 nM. In series [4], the inhibition worked out at 62%.
For the compound `Cc1ccc(OCC(=O)N[C@@H](Cc2ccccc2)[C@H](O)C(=O)N2CSC(C)(C)[C@H]2C(=O)N[C@H]2c3ccccc3C[C@H]2O)cc1`, the Ki in series [1] amounted to 55 nM. In series [2], this compound showed an EC50 above 8000 nM. Further, in series [4], the inhibition came out at 27%.
`Cc1cc(O)cc(C)c1OCC(=O)N[C@@H](Cc1ccccc1)[C@H](O)C(=O)N1CSC(C)(C)[C@H]1C(=O)N[C@H]1c2ccccc2C[C@H]1O` had a Ki in series [1] of 5 nM. The compound also came in with an EC50 in series [2] of 3300 nM. Also, in series [4], the inhibition stood at 98%.
In turn, `CC1(C)SCN(C(=O)[C@@H](O)[C@H](Cc2ccccc2)NC(=O)COc2ccc(N)cc2)[C@@H]1C(=O)N[C@H]1c2ccccc2C[C@H]1O` showed a Ki in series [1] of 28 nM. Also, in series [2], the EC50 was above 8000 nM. The inhibition in series [4] is 27%.
As to `CCCCCNc1cc(C)c(OCC(=O)N[C@@H](Cc2ccccc2)[C@H](O)C(=O)N2CSC(C)(C)[C@H]2C(=O)N[C@H]2c3ccccc3C[C@H]2O)c(C)c1`, the Ki in series [1] turned out to be 26 nM. In addition, the EC50 in series [2] worked out at 430 nM. Moreover, the CC50 at 72 h in series [3] was 12000 nM. Further, the inhibition in series [4] was found to be 78%.
Regarding `COc1ccc(OCC(=O)N[C@@H](Cc2ccccc2)[C@H](O)C(=O)N2CSC(C)(C)[C@H]2C(=O)N[C@H]2c3ccccc3C[C@H]2O)cc1`, affinity in series [1] was put at a Ki of 479 nM. Besides, the inhibition in series [4] was determined as 38%.
`CC1(C)SCN(C(=O)[C@@H](O)[C@H](Cc2ccccc2)NC(=O)COc2ccccc2O)[C@@H]1C(=O)N[C@H]1c2ccccc2C[C@H]1O` yielded a Ki in series [1] of 112 nM. Moreover, in series [4], the inhibition turned out to be 34%.

For the origin of these results see ChEMBL document CHEMBL1151686, “Antimalarial activity enhancement in hydroxymethylcarbonyl (HMC) isostere-based dipeptidomimetics targeting malarial aspartic protease plasmepsin” (Bioorg Med Chem, 2008).
